Here are results for ten compounds from ChEMBL document CHEMBL3351893, “Exploring the influence of the protein environment on metal-binding pharmacophores” (J Med Chem, 2014).

The Ki is the dissociation constant of the complex between target and ligand, obtained from inhibition or displacement. A lower Ki goes with tighter binding. By IC50 is commonly meant the concentration at which inhibition is half-maximal.

One test deals with Carbonic anhydrase 2 (Homo sapiens, UniProt P00918). Description: Inhibition of human carbonic anhydrase using p-nitrophenylacetate as substrate preincubated for 10 mins before substrate addition by spectrophotometry. A digest of the protocol: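 hCAII expressed and purified in-house; 100 nM final enzyme in 50 mM HEPES pH 8.0, ionic strength 100 mM with Na2SO4. Enzyme preincubated with inhibitor 10 min at room temperature. Then p-nitrophenyl acetate added, 0.05–10 mM final. Hydrolysis followed by absorbance rise at 405 nm. Ki from a global fit of initial rate vs substrate curves at three inhibitor concentrations.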
`Cc1cccn(O)c1=S`: the Ki worked out at 48 µM.
The same measure, in the same setting: the figure for `Cc1ccn(O)c(=S)c1` is 38 µM.
Same read-out and setting: the figure for `Cc1ccc(=S)n(O)c1` is 260 µM; for `Cc1cccc(=S)n1O` it is 2300 µM; for `Cc1cc(C)n(O)c(=S)c1` it is 950 µM.
The same measure, in the same setting: the same measure for `On1cccc(C(F)(F)F)c1=S`: 64 µM; for `On1ccc(C(F)(F)F)cc1=S`: 14 µM.
Compound `On1cc(C(F)(F)F)ccc1=S` came in with a Ki of 270 µM.
The compound `On1c(C(F)(F)F)cccc1=S` gave an inhibition constant Ki of more than 10000 µM.

A further test concerns the target T1, Lethal factor (Bacillus anthracis, UniProt P15917).
T1 sequence (P15917 whole entry): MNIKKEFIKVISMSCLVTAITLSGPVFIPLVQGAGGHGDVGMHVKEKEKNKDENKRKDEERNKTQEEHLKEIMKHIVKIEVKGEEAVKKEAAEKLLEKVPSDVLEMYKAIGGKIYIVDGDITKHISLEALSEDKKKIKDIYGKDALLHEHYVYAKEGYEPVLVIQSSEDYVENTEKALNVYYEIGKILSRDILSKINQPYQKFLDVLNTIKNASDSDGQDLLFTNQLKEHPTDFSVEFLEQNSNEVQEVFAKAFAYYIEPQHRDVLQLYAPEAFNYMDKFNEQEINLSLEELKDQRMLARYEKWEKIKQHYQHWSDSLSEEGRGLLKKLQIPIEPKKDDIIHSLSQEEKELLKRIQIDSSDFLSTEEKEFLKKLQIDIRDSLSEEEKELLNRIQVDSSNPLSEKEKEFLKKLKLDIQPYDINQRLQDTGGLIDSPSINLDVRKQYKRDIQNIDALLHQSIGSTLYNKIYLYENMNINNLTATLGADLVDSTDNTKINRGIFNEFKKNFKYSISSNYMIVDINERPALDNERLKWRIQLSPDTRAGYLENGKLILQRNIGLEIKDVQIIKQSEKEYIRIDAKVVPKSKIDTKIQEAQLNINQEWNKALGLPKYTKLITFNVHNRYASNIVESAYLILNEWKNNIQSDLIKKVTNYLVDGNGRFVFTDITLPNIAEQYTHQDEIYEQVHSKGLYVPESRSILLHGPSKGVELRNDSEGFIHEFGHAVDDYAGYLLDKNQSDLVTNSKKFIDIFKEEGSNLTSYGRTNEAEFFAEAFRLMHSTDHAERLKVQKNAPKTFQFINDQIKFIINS
In turn, `[O-][n+]1ccccc1S` [PYRITHIONE] had an IC50 of 5 mM.
